How the values were obtained:
Rattus norvegicus [1] = assay: Plasma ANF Concentration in the Conscious Rat at a dose of 13.1(po)mg/kg at 4 h; type: functional
Method in brief: (§1)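 Male Sprague-Dawley rats (275-390 g) received femoral artery and vein catheters under ketamine (150 mg/kg)/acepromazine and recovered for 24 h, tethered, before study conscious. ratANF(99-126) was infused at 450 ng/kg/min iv for 5 h. Baseline blood was drawn at 60 min into the infusion, then compound was given po.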

[2] = biological target: T1, Angiotensin-converting enzyme (Rattus norvegicus) (UniProt P47820); assay: Compound was tested for plasma inhibition of Angiotensin I converting enzyme activity in the conscious rat. Expressed as Inhibition of AI pressor response at 1 hr at a dose of 13.1 mg/kg po; type: organism-based; design: dose 13.1 mg/kg
T1 sequence (whole entry): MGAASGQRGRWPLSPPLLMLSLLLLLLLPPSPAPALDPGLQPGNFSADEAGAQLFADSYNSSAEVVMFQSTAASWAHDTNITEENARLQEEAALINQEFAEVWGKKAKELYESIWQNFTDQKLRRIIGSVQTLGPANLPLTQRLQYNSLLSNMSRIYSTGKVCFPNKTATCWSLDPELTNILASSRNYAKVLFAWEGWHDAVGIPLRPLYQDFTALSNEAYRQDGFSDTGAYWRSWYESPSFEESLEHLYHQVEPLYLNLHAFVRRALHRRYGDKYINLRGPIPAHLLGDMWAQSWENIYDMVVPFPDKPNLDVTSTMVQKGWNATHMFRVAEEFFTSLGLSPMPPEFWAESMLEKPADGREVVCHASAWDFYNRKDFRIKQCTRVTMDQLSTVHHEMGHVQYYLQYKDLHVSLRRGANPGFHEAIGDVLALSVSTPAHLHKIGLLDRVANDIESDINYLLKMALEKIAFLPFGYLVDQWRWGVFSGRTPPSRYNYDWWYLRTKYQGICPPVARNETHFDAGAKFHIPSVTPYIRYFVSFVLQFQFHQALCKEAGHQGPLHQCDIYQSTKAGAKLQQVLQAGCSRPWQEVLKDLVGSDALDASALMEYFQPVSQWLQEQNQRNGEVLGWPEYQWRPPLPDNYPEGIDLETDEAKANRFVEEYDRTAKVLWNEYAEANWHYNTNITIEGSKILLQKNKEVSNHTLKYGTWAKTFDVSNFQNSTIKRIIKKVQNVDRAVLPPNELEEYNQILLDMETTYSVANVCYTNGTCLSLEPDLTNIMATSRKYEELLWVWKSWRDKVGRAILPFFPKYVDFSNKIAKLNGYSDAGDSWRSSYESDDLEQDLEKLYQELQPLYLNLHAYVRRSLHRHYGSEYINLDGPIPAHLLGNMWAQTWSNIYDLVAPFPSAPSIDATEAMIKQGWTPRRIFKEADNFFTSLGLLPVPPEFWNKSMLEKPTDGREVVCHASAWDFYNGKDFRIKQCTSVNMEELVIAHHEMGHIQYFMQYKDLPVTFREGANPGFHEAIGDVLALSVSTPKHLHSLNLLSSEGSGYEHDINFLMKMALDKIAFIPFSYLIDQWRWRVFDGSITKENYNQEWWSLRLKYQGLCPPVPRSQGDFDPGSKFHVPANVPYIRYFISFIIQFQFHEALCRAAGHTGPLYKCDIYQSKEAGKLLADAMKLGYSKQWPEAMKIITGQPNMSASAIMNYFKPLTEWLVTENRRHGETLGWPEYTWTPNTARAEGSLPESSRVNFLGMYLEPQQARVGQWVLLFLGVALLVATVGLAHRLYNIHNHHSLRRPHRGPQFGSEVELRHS
Method in brief: (§2)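 Male conscious normotensive Sprague-Dawley rats (275-390 g), given femoral arterial and venous catheters under methohexital sodium (75 mg/kg ip) anesthesia. Next day, pressor responses to three angiotensin-I challenges (300 ng/kg iv) recorded by direct arterial pressure. Compound then dosed orally, and AI challenge repeated at set times. Each post-dose response compared with the mean of the three baseline responses, giving % inhibition.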

Rattus norvegicus [3] = assay: Plasma ANF Concentration in the Conscious Rat at a dose of 13.1(po)mg/kg at 1 h; type: functional; method in brief: as §1
Rattus norvegicus [4] = assay: Plasma ANF Concentration in the Conscious Rat at a dose of 13.1(po)mg/kg at 0.5 h; type: functional; method in brief: as §1
[5] = biological target: T1, Angiotensin-converting enzyme (Rattus norvegicus); assay: Compound was tested for plasma inhibition of Angiotensin I converting enzyme activity in the conscious rat. Expressed as Inhibition of AI pressor response at 4 hr at a dose of 13.1 mg/kg po; type: organism-based; design: dose 13.1 mg/kg
Method in brief: (§3)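 Male conscious normotensive Sprague-Dawley rats (275-390 g), prepared under methohexital sodium (75 mg/kg ip) with femoral arterial and venous catheters. The next day, pressor responses to three angiotensin-I challenges (300 ng/kg iv) were recorded. Compound was then given orally and angiotensin-I challenges were repeated at set times. Percent inhibition is relative to the mean of the three baseline responses.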

[6] = biological target: T1, Angiotensin-converting enzyme (Rattus norvegicus); assay: Compound was tested for plasma inhibition of Angiotensin I converting enzyme activity in the conscious rat. Expressed as Inhibition of AI pressor response at 6 hr at a dose of 13.1 mg/kg po; type: organism-based; design: dose 13.1 mg/kg; method in brief: as §3
[7] = biological target: T1, Angiotensin-converting enzyme (Rattus norvegicus); assay: Compound was tested for plasma inhibition of Angiotensin I converting enzyme activity in the conscious rat. Expressed as Inhibition of AI pressor response at 2 hr at a dose of 13.1 mg/kg po; type: organism-based; design: dose 13.1 mg/kg; method in brief: as §2
Rattus norvegicus [8] = assay: Plasma ANF Concentration in the Conscious Rat at a dose of 13.1(po)mg/kg at 2 h; type: functional; method in brief: as §1
[9] = biological target: T1, Angiotensin-converting enzyme (Rattus norvegicus); assay: Compound was tested for plasma inhibition of Angiotensin I converting enzyme activity in the conscious rat. Expressed as Inhibition of AI pressor response at 2 hr at a dose of 13.7 mg/kg po; type: organism-based; design: dose 13.7 mg/kg; method in brief: as §2
[10] = biological target: T1, Angiotensin-converting enzyme (Rattus norvegicus); assay: Compound was tested for plasma inhibition of Angiotensin I converting enzyme activity in the conscious rat. Expressed as Inhibition of AI pressor response at 1 hr at a dose of 13.7 mg/kg po; type: organism-based; design: dose 13.7 mg/kg; method in brief: as §2
[11] = biological target: T1, Angiotensin-converting enzyme (Rattus norvegicus); assay: Compound was tested for plasma inhibition of Angiotensin I converting enzyme activity in the conscious rat. Expressed as Inhibition of AI pressor response at 4 hr at a dose of 13.7 mg/kg po; type: organism-based; design: dose 13.7 mg/kg; method in brief: as §3
Rattus norvegicus [12] = assay: Plasma ANF Concentration in the Conscious Rat at a dose of 13.7(po)mg/kg at 1 h; type: functional
Method in brief: (§4)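 Male Sprague-Dawley rats (275-390 g), catheterized in femoral artery and vein under ketamine (150 mg/kg)/acepromazine, tethered and recovered 24 h, studied conscious. Continuous iv rat ANF(99-126) infusion at 450 ng/kg/min for 5 h; baseline blood at 60 min, then oral dosing, sampling at 30-240 min.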

Rattus norvegicus [13] = assay: Plasma ANF Concentration in the Conscious Rat at a dose of 13.7(po)mg/kg at 0.5 h; type: functional; method in brief: as §4
Rattus norvegicus [14] = assay: Plasma ANF Concentration in the Conscious Rat at a dose of 13.7(po)mg/kg at 4 h; type: functional; method in brief: as §4
[15] = biological target: T1, Angiotensin-converting enzyme (Rattus norvegicus); assay: Compound was tested for plasma inhibition of Angiotensin I converting enzyme activity in the conscious rat. Expressed as Inhibition of AI pressor response at 6 hr at a dose of 13.7 mg/kg po; type: organism-based; design: dose 13.7 mg/kg; method in brief: as §3
Rattus norvegicus [16] = assay: Plasma ANF Concentration in the Conscious Rat at a dose of 13.7(po)mg/kg at 2 h; type: functional; method in brief: as §4
Rattus norvegicus [17] = assay: Plasma ANF Concentration in the Conscious Rat at a dose of 12.4 (p.o.) mg/kg at 0.5 h; type: functional; method in brief: as §1
Rattus norvegicus [18] = assay: Plasma ANF Concentration in the Conscious Rat at a dose of 12.4 (p.o.) mg/kg at 2 h; type: functional; method in brief: as §1
[19] = biological target: T1, Angiotensin-converting enzyme (Rattus norvegicus); assay: Compound was tested for plasma inhibition of Angiotensin I converting enzyme activity in the conscious rat. Expressed as Inhibition of AI pressor response at 4 hr at a dose of 12.4 mg/kg po; type: organism-based; design: dose 12.4 mg/kg; method in brief: as §2
[20] = biological target: T1, Angiotensin-converting enzyme (Rattus norvegicus); assay: Compound was tested for plasma inhibition of Angiotensin I converting enzyme activity in the conscious rat. Expressed as Inhibition of AI pressor response at 2 hr at a dose of 12.4 mg/kg po; type: organism-based; design: dose 12.4 mg/kg; method in brief: as §2
[21] = biological target: T1, Angiotensin-converting enzyme (Rattus norvegicus); assay: Compound was tested for plasma inhibition of Angiotensin I converting enzyme activity in the conscious rat. Expressed as Inhibition of AI pressor response at 1 hr at a dose of 12.4 mg/kg po; type: organism-based; design: dose 12.4 mg/kg; method in brief: as §2
Rattus norvegicus [22] = assay: Plasma ANF Concentration in the Conscious Rat at a dose of 12.4 (p.o.) mg/kg at 4 h; type: functional; method in brief: as §1
Rattus norvegicus [23] = assay: Plasma ANF Concentration in the Conscious Rat at a dose of 12.4 (p.o.) mg/kg at 1 h; type: functional; method in brief: as §1
[24] = biological target: T1, Angiotensin-converting enzyme (Rattus norvegicus); assay: Compound was tested for plasma inhibition of Angiotensin I converting enzyme activity in the conscious rat. Expressed as Inhibition of AI pressor response at 6 hr at a dose of 12.4 mg/kg po; type: organism-based; design: dose 12.4 mg/kg; method in brief: as §3

Compound: COc1ccc(C[C@H](NC(=O)C2(NC(=O)[C@H](SC(C)=O)C(C)C)CCCC2)C(=O)OCc2ccccc2)cc1
- Control (Rattus norvegicus [1]): 181%
- inhibition [2]: 85%
- Control (Rattus norvegicus [3]): 111%
- Control (Rattus norvegicus [4]): 107%
- inhibition [5]: 81%
- inhibition [6]: 64%
- inhibition [7]: 84%
- Control (Rattus norvegicus [8]): 143%

Compound: CCN(CC)C(=O)COC(=O)[C@H](Cc1ccc(OC)cc1)NC(=O)C1(NC(=O)[C@H](SC(C)=O)C(C)C)CCCC1
- inhibition [9]: 86%
- inhibition [10]: 88%
- inhibition [11]: 73%
- Control (Rattus norvegicus [12]): 187%
- Control (Rattus norvegicus [13]): 159%
- Control (Rattus norvegicus [14]): 264%
- inhibition [15]: 64%
- Control (Rattus norvegicus [16]): 215%

Compound: CCCCOC(=O)[C@H](Cc1ccc(O)cc1)NC(=O)C1(NC(=O)[C@H](SC(C)=O)C(C)C)CCCC1
- Control (Rattus norvegicus [17]): 131%
- Control (Rattus norvegicus [18]): 178%
- inhibition [19]: 70%
- inhibition [20]: 78%
- inhibition [21]: 76%
- Control (Rattus norvegicus [22]): 185%
- Control (Rattus norvegicus [23]): 133%
- inhibition [24]: 72%
